Source: ChEMBL document CHEMBL1142145, “Posaconazole prophylaxis in experimental systemic zygomycosis” (2007)
Converted amounts (≈) assume the structure as drawn. The source made the active and inactive calls. The rule behind the calls is not given here.

Experiments:
Mus musculus [1] = assay: Increase in survival of Absidia corymbifera 4535 infected neutropenic CD1 mouse at 1 mg/kg/day, ip; type: functional, organism-based
Procedure, shortened: (§1)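 Male CD1 mice (25 g) made neutropenic with cyclophosphamide 200 mg/kg i.p. on […], +1 and +4 relative to infection. […] Inocula per mouse: R. oryzae 4570, 5 x 10^6; A. corymbifera, 5 x 10^5; R. oryzae 4745, 2 x 10^6 or 1 x 10^5. Deaths were recorded daily to day 10, with 13–18 mice/group and log-rank comparison.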

Rhizopus arrhizus [2] = assay: Reduction of infection foci size in Rhizopus oryzae 4570 infected neutropenic CD1 mouse kidney at 1 mg/kg/day, ip; type: functional, organism-based
Procedure, shortened: (§2)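 On day 3 brains and kidneys were formalin-fixed and stained with Grocott-Gomori methenamine silver. At least two blinded observers counted hyphal foci and measured their size over 20 consecutive fields (15.7 mm2/section). Data are means ± SEM, 5 mice/group, ANOVA with Bonferroni.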

Lichtheimia corymbifera [3] = assay: Reduction of infection foci size in Absidia corymbifera 4535 infected neutropenic CD1 mouse kidney at 1 mg/kg/day, ip; type: functional, organism-based; procedure, shortened: as §2
Lichtheimia corymbifera [4] = assay: Percentage of infected kidney in neutropenic CD1 mouse infected with Absidia corymbifera 4535 at 1 mg/kg/day, ip; type: functional; conditions: route intraperitoneal
Procedure, shortened: (§3)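 They were infected i.v. with R. oryzae 4570 (5 x 10^6 spores) or A. corymbifera (5 x 10^5 spores). On day 3 brain, lungs, spleen and kidneys were homogenized in 2 ml saline and plated whole on SDA (detection limit 1 CFU/organ). Value is % culture-positive organs; 8 mice/group.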

Rhizopus arrhizus [5] = assay: Antimicrobial activity against Rhizopus oryzae 4570; type: functional
Procedure, shortened: (§4)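 CLSI M38-A broth microdilution. Isolates were grown on Sabouraud dextrose agar for 5 days at 35°C, and conidia were harvested in 0.85% saline. The final inoculum was about 10^4 CFU/ml, set by hemocytometer. Drug range 0.015–8.0 µg/ml; plates incubated at 35°C for 21–26 h. MIC was the lowest concentration with no discernible growth. Each strain was tested in quintuplicate.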

Mus musculus [6] = assay: Increase in survival of neutropenic CD1 mouse infected with 2 mega Rhizopus oryzae 4745 at 1 mg/kg/day, ip; type: functional, organism-based; procedure, shortened: as §1
Lichtheimia corymbifera [7] = assay: Percentage of infected spleen in neutropenic CD1 mouse infected with Absidia corymbifera 4535 at 1 mg/kg/day, ip; type: functional; conditions: route intraperitoneal; procedure, shortened: as §3
Rhizopus arrhizus [8] = assay: Antimicrobial activity against Rhizopus oryzae 4745; type: functional; procedure, shortened: as §4
Lichtheimia corymbifera [9] = assay: Reduction of number of infection foci in Absidia corymbifera 4535 infected neutropenic CD1 mouse kidney at 1 mg/kg/day, ip; type: functional, organism-based; procedure, shortened: as §2
Lichtheimia corymbifera [10] = assay: Antimicrobial activity against Absidia corymbifera 4535; type: functional; procedure, shortened: as §4
Mus musculus [11] = assay: Increase in survival of Rhizopus oryzae 4570 infected neutropenic CD1 mouse at 1 mg/kg/day, ip; type: functional, organism-based; procedure, shortened: as §1
Rhizopus arrhizus [12] = assay: Reduction of number of infection foci in Rhizopus oryzae 4570 infected neutropenic CD1 mouse kidney at 1 mg/kg/day, ip; type: functional, organism-based; procedure, shortened: as §2
Lichtheimia corymbifera [13] = assay: Percentage of infected lung in neutropenic CD1 mouse infected with Absidia corymbifera 4535 at 1 mg/kg/day, ip; type: functional; conditions: route intraperitoneal; procedure, shortened: as §3
Mus musculus [14] = assay: Increase in survival of neutropenic CD1 mouse infected with 0.1 mega Rhizopus oryzae 4745 at 1 mg/kg/day, ip; type: functional, organism-based; procedure, shortened: as §1
Lichtheimia corymbifera [15] = assay: Percentage of infected kidney in neutropenic CD1 mouse infected with Absidia corymbifera 4535 at 30 mg/kg/day, po; type: functional
Procedure, shortened: (§5)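 Neutropenic CD1 mice received three daily oral prophylactic doses, the last 2 h before i.v. challenge: R. oryzae 4570 at 5 x 10^6 or A. corymbifera at 5 x 10^5 spores/mouse. On day 3 mice were killed. Brain, lungs, spleen and kidneys were homogenized in 2 ml saline and plated whole on SDA; detection limit 1 CFU/organ. Read-out was percent culture-positive organs, eight mice per group.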

Mus musculus [16] = assay: Increase in survival of Absidia corymbifera 4535 infected neutropenic CD1 mouse at 80 mg/kg/day, po; type: functional, organism-based
Procedure, shortened: (§6)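 Male CD1 mice (25 g) were made neutropenic with i.p. cyclophosphamide, 200 mg/kg, on days […] and +4 postinfection. Oral gavage dosing (200 µl) was given daily for 3 days, the last dose 2 h before i.v. challenge; controls received PEG 200. Challenge per mouse: R. oryzae 4570, 5 x 10^6 spores; A. corymbifera, 5 x 10^5; R. oryzae 4745, 1 x 10^5. Deaths were recorded daily to day 10, moribund mice counted dead next day. 13–18 mice per group; log rank test.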

Lichtheimia corymbifera [17] = assay: Percentage of infected brain in neutropenic CD1 mouse infected with Absidia corymbifera 4535 at 30 mg/kg/day, po; type: functional; procedure, shortened: as §5
Lichtheimia corymbifera [18] = assay: Reduction of number of infection foci in Absidia corymbifera 4535 infected neutropenic CD1 mouse brain at 30 mg/kg/day, po; type: functional, organism-based
Procedure, shortened: (§7)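 Neutropenic CD1 mice were given oral prophylaxis for 3 days, then i.v. challenge with R. oryzae 4570 (5 x 10^6 spores) or A. corymbifera (5 x 10^5). On day 3, brain and kidney were formalin-fixed, paraffin-embedded and stained with Grocott-Gomori methenamine silver. Number and size of hyphal foci were scored blind by at least two observers in 20 consecutive fields (15.7 mm2 per section). Values are mean ± SEM from 5 mice per group; ANOVA with Bonferroni correction.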

Rhizopus arrhizus [19] = assay: Reduction of number of infection foci in Rhizopus oryzae 4570 infected neutropenic CD1 mouse kidney at 30 mg/kg/day, po; type: functional, organism-based; procedure, shortened: as §7
Lichtheimia corymbifera [20] = assay: Percentage of infected lung in neutropenic CD1 mouse infected with Absidia corymbifera 4535 at 30 mg/kg/day, po; type: functional; procedure, shortened: as §5
Rhizopus arrhizus [21] = assay: Percentage of infected kidney in neutropenic CD1 mouse infected with Rhizopus oryzae 4570 at 30 mg/kg/day, po; type: functional; procedure, shortened: as §5
Mus musculus [22] = assay: Increase in survival of neutropenic CD1 mouse infected with 0.1 mega Rhizopus oryzae 4745 at 50 mg/kg/day, po; type: functional, organism-based; procedure, shortened: as §6
Mus musculus [23] = assay: Increase in survival of Rhizopus oryzae 4570 infected neutropenic CD1 mouse at 20 mg/kg/day, po; type: functional, organism-based; procedure, shortened: as §6
Rhizopus arrhizus [24] = assay: Reduction of number of infection foci in Rhizopus oryzae 4570 infected neutropenic CD1 mouse brain at 30 mg/kg/day, po; type: functional, organism-based; procedure, shortened: as §7
Lichtheimia corymbifera [25] = assay: Reduction of number of infection foci in Absidia corymbifera 4535 infected neutropenic CD1 mouse kidney at 30 mg/kg/day, po; type: functional, organism-based; procedure, shortened: as §7
Rhizopus arrhizus [26] = assay: Reduction of infection foci size in Rhizopus oryzae 4570 infected neutropenic CD1 mouse kidney at 30 mg/kg/day, po; type: functional, organism-based; procedure, shortened: as §7
Rhizopus arrhizus [27] = assay: Percentage of infected lung in neutropenic CD1 mouse infected with Rhizopus oryzae 4570 at 30 mg/kg/day, po; type: functional; procedure, shortened: as §5
Rhizopus arrhizus [28] = assay: Percentage of infected brain in neutropenic CD1 mouse infected with Rhizopus oryzae 4570 at 30 mg/kg/day, po; type: functional; procedure, shortened: as §5
Lichtheimia corymbifera [29] = assay: Reduction of infection foci size in Absidia corymbifera 4535 infected neutropenic CD1 mouse brain at 30 mg/kg/day, po; type: functional, organism-based; procedure, shortened: as §7
Lichtheimia corymbifera [30] = assay: Reduction of infection foci size in Absidia corymbifera 4535 infected neutropenic CD1 mouse kidney at 30 mg/kg/day, po; type: functional, organism-based; procedure, shortened: as §7
Rhizopus arrhizus [31] = assay: Reduction of infection foci size in Rhizopus oryzae 4570 infected neutropenic CD1 mouse brain at 30 mg/kg/day, po; type: functional, organism-based; procedure, shortened: as §7
Lichtheimia corymbifera [32] = assay: Percentage of infected spleen in neutropenic CD1 mouse infected with Absidia corymbifera 4535 at 30 mg/kg/day, po; type: functional; procedure, shortened: as §5
Mus musculus [33] = assay: Increase in survival of Rhizopus oryzae 4570 infected neutropenic CD1 mouse at 80 mg/kg/day, po; type: functional, organism-based; procedure, shortened: as §6
Rhizopus arrhizus [34] = assay: Percentage of infected spleen in neutropenic CD1 mouse infected with Rhizopus oryzae 4570 at 30 mg/kg/day, po; type: functional; procedure, shortened: as §5
Mus musculus [35] = assay: Increase in survival of Absidia corymbifera 4535 infected neutropenic CD1 mouse at 20 mg/kg/day, po; type: functional, organism-based; procedure, shortened: as §6

In the case of `C[C@@H]1[C@H](O)[C@@H](C)/C=C/C=C/C=C/C=C/C=C/C=C/C=C/[C@H](O[C@@H]2O[C@H](C)[C@@H](O)[C@H](N)[C@@H]2O)C[C@@H]2O[C@](O)(C[C@@H](O)C[C@@H](O)[C@H](O)CC[C@@H](O)C[C@@H](O)CC(=O)O[C@H]1C)C[C@H](O)[C@H]2C(=O)O` [AMPHOTERICIN B], the Activity (Mus musculus [1]) is reported as “Active”, the Activity (Rhizopus arrhizus [2]) is reported as “Active” and the Activity (Lichtheimia corymbifera [3]) is reported as “Active”. For the same compound, the Activity (Lichtheimia corymbifera [4]) was 62.5%, the MIC (Rhizopus arrhizus [5]) was 2 µg/mL (≈ 2.16 µM) and the Activity (Mus musculus [6]) was “Active”. For the same compound, the Activity (Lichtheimia corymbifera [7]) was 100%, the MIC (Rhizopus arrhizus [8]) was 0.5 µg/mL (≈ 0.541 µM) and the Activity (Lichtheimia corymbifera [9]) was “Active”. The MIC (Lichtheimia corymbifera [10]) was 1 µg/mL (≈ 1.08 µM), the Activity (Mus musculus [11]) was “Active” and the Activity (Rhizopus arrhizus [12]) was “Active”. The Activity (Lichtheimia corymbifera [13]) was 25% and the Activity (Mus musculus [14]) was “Active”.

With `CC[C@@H]([C@H](C)O)n1ncn(-c2ccc(N3CCN(c4ccc(OC[C@@H]5CO[C@@](Cn6cncn6)(c6ccc(F)cc6F)C5)cc4)CC3)cc2)c1=O` [POSACONAZOLE] the Activity (Lichtheimia corymbifera [15]) was 75%, the Activity (Mus musculus [16]) was “Active” and the Activity (Lichtheimia corymbifera [17]) was 62.5%. The Activity (Lichtheimia corymbifera [18]) was “Active”, the MIC (Rhizopus arrhizus [5]) was 1 µg/mL (≈ 1.43 µM) and the Activity (Rhizopus arrhizus [19]) was “Active”. For the same compound, the Activity (Lichtheimia corymbifera [20]) was 12.5%, the Activity (Rhizopus arrhizus [21]) was 100% and the Activity (Mus musculus [22]) was “Active”. For the same compound, the Activity (Mus musculus [23]) was “inactive”, the MIC (Rhizopus arrhizus [8]) was 1 µg/mL (≈ 1.43 µM) and the Activity (Rhizopus arrhizus [24]) was “inactive”. The MIC (Lichtheimia corymbifera [10]) was 0.25 µg/mL (≈ 0.357 µM), the Activity (Lichtheimia corymbifera [25]) was “Active” and the Activity (Rhizopus arrhizus [26]) was “Active”. For the same compound, the Activity (Rhizopus arrhizus [27]) was 100%, the Activity (Rhizopus arrhizus [28]) was 100% and the Activity (Lichtheimia corymbifera [29]) was “Active”. For the same compound, the Activity (Lichtheimia corymbifera [30]) was “Active”, the Activity (Rhizopus arrhizus [31]) was “inactive” and the Activity (Lichtheimia corymbifera [32]) was 100%. For the same compound, the Activity (Mus musculus [33]) was “inactive”, the Activity (Rhizopus arrhizus [34]) was 100% and the Activity (Mus musculus [35]) was “Active”.
